Consider 10 compounds from ChEMBL document CHEMBL3580573, “Ibogan, tacaman, and cytotoxic bisindole alkaloids from tabernaemontana. Cononusine, an iboga alkaloid with unusual incorporation of a pyrrolidone moiety” (J Nat Prod, 2015).

Bounds are passed on as bounds.

The test system of assay [1] is KB. Put plainly: Cytotoxicity against vincristine-resistant human KB cells assessed as growth inhibition after 72 hrs by MTT assay in presence of vincristine. Format: functional, cell-based.
Assay [2] concerns KB. In words: Cytotoxicity against vincristine-sensitive human KB cells assessed as growth inhibition after 72 hrs by MTT assay. Format: functional, cell-based.
Assay [3] concerns KB. Put plainly: Cytotoxicity against vincristine-resistant human KB cells assessed as growth inhibition after 72 hrs by MTT assay. The class given is functional, cell-based. On the technique in general: Formazan colour is commonly taken as a measure of viable cells.
In assay [4] the test system is HCT-116. In words: Induction of apoptosis in human HCT116 cells assessed as late apoptotic cells at 2 times IC50 after 48 hrs by annexin V-FITC/propidium iodide staining-based flow cytometric analysis (reference value: 2.27%). Format: functional. For orientation: Flow cytometry measures light scatter and fluorescence of single cells or particles in a stream.
For assay [5], the system named is MDA-MB-468. Put plainly: Induction of apoptosis in human MDA-MB-468 cells assessed as viable cells at 2 times IC50 after 48 hrs by annexin V-FITC/propidium iodide staining-based flow cytometric analysis (reference value: 92.9%). The class given is functional.
Assay [6] concerns MDA-MB-468. Put plainly: Cytotoxicity against human MDA-MB-468 cells assessed as growth inhibition after 72 hrs by MTT assay. Format: functional, cell-based. The following applies: MDA-MB-468, 72 h.
For assay [7], the system named is HCT-116. Put plainly: Induction of apoptosis in human HCT116 cells assessed as early apoptotic cells at 2 times IC50 after 48 hrs by annexin V-FITC/propidium iodide staining-based flow cytometric analysis (reference value: 1.45%). The class given is functional.
In assay [8] the test system is MDA-MB-468. Put plainly: Induction of apoptosis in human MDA-MB-468 cells assessed as early apoptotic cells at 2 times IC50 after 48 hrs by annexin V-FITC/propidium iodide staining-based flow cytometric analysis (reference value: 3.24%). Format: functional.
Assay [9] concerns MDA-MB-468. In words: Induction of apoptosis in human MDA-MB-468 cells assessed as viable cells at IC50 after 48 hrs by annexin V-FITC/propidium iodide staining-based flow cytometric analysis (reference value: 92.9%). Format: functional.
Assay [10] concerns MDA-MB-468. Put plainly: Cell cycle arrest in human MDA-MB-468 cells assessed as accumulation at pre-G1 phase at IC50 to 2 times IC50 after 48 hrs relative to control. Format: functional. Put shortly:
(§1)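 Cells were exposed for 48 h, then analysed by flow-cytometric cell cycle profiling. Pre-G1 events were scored and compared with untreated control, with significance at p < 0.05.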

Assay [11] concerns MDA-MB-468. In words: Induction of apoptosis in human MDA-MB-468 cells assessed as necrotic cells at IC50 after 48 hrs by annexin V-FITC/propidium iodide staining-based flow cytometric analysis (reference value: 0.25%). The class given is functional.
Assay [12] concerns HT-29. Put plainly: Cytotoxicity against human HT-29 cells assessed as growth inhibition after 72 hrs by MTT assay. Format: functional, cell-based. The following applies: HT-29, 72 h.
In assay [13] the test system is MDA-MB-468. Put plainly: Induction of apoptosis in human MDA-MB-468 cells assessed as necrotic cells at 2 times IC50 after 48 hrs by annexin V-FITC/propidium iodide staining-based flow cytometric analysis (reference value: 0.25%). The class given is functional.
In assay [14] the test system is HCT-116. In words: Induction of apoptosis in human HCT116 cells assessed as necrotic cells at IC50 after 48 hrs by annexin V-FITC/propidium iodide staining-based flow cytometric analysis (reference value: 1.84%). The class given is functional.
Assay [15] deals with MCF7. Put plainly: Cytotoxicity against human MCF7 cells assessed as growth inhibition after 72 hrs by MTT assay. Conditions: MCF7, 72 h. Format: functional, cell-based.
The subject of assay [16] is HCT-116. Put plainly: Induction of apoptosis in human HCT116 cells assessed as necrotic cells at 2 times IC50 after 48 hrs by annexin V-FITC/propidium iodide staining-based flow cytometric analysis (reference value: 1.84%). Format: functional.
Assay [17] deals with HCT-116. Put plainly: Induction of apoptosis in human HCT116 cells assessed as viable cells at IC50 after 48 hrs by annexin V-FITC/propidium iodide staining-based flow cytometric analysis (reference value: 94.4%). Format: functional.
The test system of assay [18] is HCT-116. Put plainly: Induction of apoptosis in human HCT116 cells assessed as late apoptotic cells at IC50 after 48 hrs by annexin V-FITC/propidium iodide staining-based flow cytometric analysis (reference value: 2.27%). The class given is functional.
Assay [19] concerns HCT-116. In words: Induction of apoptosis in human HCT116 cells assessed as viable cells at 2 times IC50 after 48 hrs by annexin V-FITC/propidium iodide staining-based flow cytometric analysis (reference value: 94.4%). Format: functional.
Assay [20] deals with HCT-116. Put plainly: Cytotoxicity against human HCT116 cells assessed as growth inhibition after 72 hrs by MTT assay. The class given is functional, cell-based. Conditions: HCT-116, 72 h.
Assay [21] deals with MDA-MB-468. Put plainly: Induction of apoptosis in human MDA-MB-468 cells assessed as early apoptotic cells at IC50 after 48 hrs by annexin V-FITC/propidium iodide staining-based flow cytometric analysis (reference value: 3.24%). The class given is functional.
Assay [22] concerns HCT-116. Put plainly: Induction of apoptosis in human HCT116 cells assessed as early apoptotic cells at IC50 after 48 hrs by annexin V-FITC/propidium iodide staining-based flow cytometric analysis (reference value: 1.45%). Format: functional.
Assay [23] concerns MDA-MB-468. In words: Induction of apoptosis in human MDA-MB-468 cells assessed as late apoptotic cells at 2 times IC50 after 48 hrs by annexin V-FITC/propidium iodide staining-based flow cytometric analysis (reference value: 3.65%). The class given is functional.
The subject of assay [24] is HCT-116. In words: Cell cycle arrest in human HCT116 cells assessed as accumulation at pre-G1 phase at IC50 to 2 times IC50 after 48 hrs relative to control. Format: functional. Put shortly: as §1
The subject of assay [25] is MDA-MB-468. In words: Induction of apoptosis in human MDA-MB-468 cells assessed as late apoptotic cells at IC50 after 48 hrs by annexin V-FITC/propidium iodide staining-based flow cytometric analysis (reference value: 3.65%). The class given is functional.
The subject of assay [26] is A549. In words: Cytotoxicity against human A549 cells assessed as growth inhibition after 72 hrs by MTT assay. Format: functional, cell-based. Conditions: A549, 72 h.

Broadly, the IC50 is the midpoint of a concentration-inhibition curve. Regarding `CC[C@H]1C[C@H]2C[C@H]3c4[nH]c5cc(C6CCC(=O)N6)c(OC)cc5c4CCN(C2)[C@@H]13` (stereo partly specified), the IC50 in assay [1], in assay [2] and in [3] was above 25 mg/L throughout.
Consider `CC[C@H]1C[C@H]2C[C@@H]3[C@H]1N(C2)C[C@@H](O)[C@@]31Nc2ccc(OC)cc2C1=O`, for which the IC50 was 53.2 µM in assay [1], above 25 mg/L in assay [2] and above 25 mg/L in [3].
As to `C/C=C1/CN2[C@H]3C[C@H]1C1(C(=O)OC)C[C@]4(C[C@@H]21)c1ccccc1N(C)[C@H]34` (stereo partly specified), the IC50 in assay [1] was 2.62 µM; in assay [2] it was above 25 mg/L; in [3], above 25 mg/L.
With `CC[C@]1(O)C[C@@H]2CC(=O)n3c4c(c5ccccc53)CCN(C1)[C@@H]42`, the IC50 in assay [1], in assay [2] and in assay [3] was above 25 mg/L each time.
For `CC[C@H]1C[C@H]2C[C@H]3c4[nH]c5ccc(OC)cc5c4C(=O)CN(C2)[C@@H]13`, the IC50 in assay [1], in assay [2] and in assay [3] was above 25 mg/L each time.
For the compound `C/C=C1/C[N+]2(CCl)CC[C@]34C(=C(C=O)[C@H]1C[C@@H]32)Nc1ccccc14.[Cl-]` (stereo partly specified), the IC50 in [1], in assay [2] and in [3] was above 25 mg/L throughout.
Turning to `C/C=C1/CN(C)[C@H]2Cc3c([nH]c4ccccc34)[C@@H](c3cc4[nH]c5c(c4cc3OC)CCN3C[C@H]4C[C@H](CC)[C@H]3[C@H]5C4)C[C@H]1[C@]2(CO)C(=O)OC`, the Activity in assay [4] is recorded as 72.4%; in assay [5] it was 63.1%; in assay [7], 8.25%; in assay [8] it was 21.4%; in assay [9], 90.1%; in [10], 35%. Further, the Activity in assay [11] was 0.18%; in [13] it was 1.68%; in [14], 3%; in assay [16], 14.5%; in assay [17] it was 79.6%; in assay [18], 11.4%. Moreover, the Activity in [19] is given as 4.85%; in assay [21], 3.95%; in assay [22], 6.98%; in assay [23], 13.8%; in assay [24], 80%; in assay [25], 5.76%. Moreover, the IC50 in [6] stood at 2.77 µM; in assay [1] it was 0.98 µM; in assay [12] it was 2.57 µM; in assay [2], 1.39 µM; in assay [15] it was 4.19 µM; in assay [20] it was 2.91 µM. Moreover, the IC50 in assay [3] came to 1.21 µM; in [26], 3.06 µM.
Consider `C/C=C1/CN[C@H]2Cc3c([nH]c4ccccc34)[C@@H](c3cc4[nH]c5c(c4cc3OC)CCN3C[C@H]4C[C@H](CC)[C@H]3[C@H]5C4)C[C@H]1[C@@H]2C(=O)OC`, for which the Activity in [4] is 43.7%; in assay [5], 22.8%; in assay [7] it was 3.5%; in assay [8] it was 42.5%; in assay [9], 93%; in assay [10], 35%. Further, the Activity in assay [11] came to 0.17%; in [13], 2.68%; in [14], 48.4%; in assay [16], 46.4%; in assay [17], 21.9%; in assay [18] it was 22%. For the same compound, the Activity in [19] turned out to be 6.4%; in [21] it was 3.7%; in [22] it was 7.76%; in assay [23], 32%; in assay [24], 80%; in assay [25] it was 3.15%. Also, the IC50 is 0.7 µM in [6]; 1.2 µM in [1]; 1.58 µM in [12]; 0.95 µM in assay [2]; 3.23 µM in assay [15]; 2.03 µM in assay [20]. In addition, the figures for the IC50 in assay [3] and in [26] were 1.11 µM and 2.83 µM, respectively.
Turning to `C/C=C1/CN(C)[C@H]2Cc3c([nH]c4ccccc34)[C@@H](c3cc4[nH]c5c(c4cc3OC)CCN3C[C@H]4C[C@H](CC)[C@H]3[C@H]5C4)C[C@H]1[C@@H]2C(=O)OC`, the IC50 came out at 0.8 µM in assay [1], 1.53 µM in [2] and 0.98 µM in assay [3].
On to `C/C=C1/CN(C)[C@H]2Cc3c([nH]c4ccccc34)[C@@H](c3cc4c(cc3OC)C(=O)[C@@]3(CCN5C[C@H]6C[C@H](CC)[C@H]5[C@H]3C6)N4)C[C@H]1[C@@H]2C(=O)OC`, for which the IC50 in assay [1] was 1.21 µM; in assay [2], 1.06 µM; in assay [3] it was 1.06 µM.
